Test results: ChEMBL document CHEMBL1138091, “Privileged structure based ligands for melanocortin-4 receptors--aliphatic piperazine derivatives” (Bioorg Med Chem Lett, 2006)

What follows are compounds tested against Melanocortin receptor 4 (Homo sapiens, UniProt P32245) (assay: Inhibition of [125I]NDP-alpha-MSH binding to human MC4R transfected in HEK293 cells).
Melanocortin receptor 4, sequence (P32245 whole entry): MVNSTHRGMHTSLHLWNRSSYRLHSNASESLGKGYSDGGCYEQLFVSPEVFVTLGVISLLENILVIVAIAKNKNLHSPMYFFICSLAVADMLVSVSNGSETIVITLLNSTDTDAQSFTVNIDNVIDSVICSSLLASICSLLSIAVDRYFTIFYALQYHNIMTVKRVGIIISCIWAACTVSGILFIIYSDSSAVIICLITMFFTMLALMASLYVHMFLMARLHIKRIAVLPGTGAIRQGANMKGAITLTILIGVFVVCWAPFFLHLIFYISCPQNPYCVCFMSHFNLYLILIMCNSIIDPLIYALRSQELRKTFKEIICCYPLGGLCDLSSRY
Assay type: cell-based
In short: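 Competition binding against ¹²⁵I-NDP-α-MSH on HEK293 cells stably expressing human MC4 receptor; affinity taken from inhibition of radioligand binding. Each value is the mean of at least two determinations, with the binding assay's average error given as 15%.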
Compound `CC(C)CC(C1CCCCC1)N1CCN(C(=O)[C@@H](Cc2ccc(Cl)cc2)NC(=O)CC2Cc3ccccc3N2)CC1` (some centres not stated) has a Ki of 54 nM.
`CCN(CC)C(=O)C(C1CCCCC1)N1CCN(C(=O)[C@@H](Cc2ccc(Cl)cc2)NC(=O)CC2Cc3ccccc3N2)CC1` (some centres not stated) gave a Ki of 148 nM.
`CS(=O)(=O)NCC(C1CCCCC1)N1CCN(C(=O)[C@@H](Cc2ccc(Cl)cc2)NC(=O)CC2Cc3ccccc3N2)CC1` (some centres not stated) gave a Ki of 26 nM.
For `CCN(CC)CC(CC1CCCCC1)N1CCN(C(=O)[C@@H](Cc2ccc(Cl)cc2)NC(=O)[C@H]2Cc3ccccc3CN2)CC1` (some centres not stated), the Ki was 13 nM.
`O=C(CC1Cc2ccccc2N1)N[C@H](Cc1ccc(Cl)cc1)C(=O)N1CCN(C(C2CCCCC2)C2CCCCC2)CC1` (some centres not stated) was tested, and the Ki was 35 nM.
`CCN(CC)CC1(N2CCN(C(=O)[C@@H](Cc3ccc(Cl)cc3)NC(=O)[C@H]3Cc4ccccc4CN3)CC2)CCCC1` was tested, and the Ki was 70 nM.
`O=C(CC1Cc2ccccc2N1)N[C@H](Cc1ccc(Cl)cc1)C(=O)N1CCN(C(CC2CCCCC2)CN2CCOCC2)CC1` (some centres not stated) showed a Ki of 10 nM.
Work on `CCN(CC)CC(CC1CCCCC1)N1CCN(C(=O)[C@@H](Cc2ccc(Cl)cc2)NC(=O)CC2Cc3ccccc3N2)CC1` (some centres not stated) yielded a Ki of 5 nM.
`CCN(CC)CC(c1ccccc1F)N1CCN(C(=O)[C@@H](Cc2ccc(Cl)cc2)NC(=O)[C@H]2Cc3ccccc3CN2)CC1` (some centres not stated) was tested, and the Ki was 20 nM.
In the case of `O=C(CC1Cc2ccccc2N1)N[C@H](Cc1ccc(Cl)cc1)C(=O)N1CCN(C(CC2CCCCC2)CC2CCCCC2)CC1` (some centres not stated), the Ki is reported as 326 nM.
For `CC(C)CC(CC(C)C)N1CCN(C(=O)[C@@H](Cc2ccc(Cl)cc2)NC(=O)CC2Cc3ccccc3N2)CC1` (some centres not stated), the Ki was 18 nM.
`CCN(CC)CC(C1CCCC1)N1CCN(C(=O)[C@@H](Cc2ccc(Cl)cc2)NC(=O)[C@H]2Cc3ccccc3CN2)CC1` (some centres not stated) gave a Ki of 4 nM.
For `CCN(CC)CC(C1CCCCCC1)N1CCN(C(=O)[C@@H](Cc2ccc(Cl)cc2)NC(=O)[C@H]2Cc3ccccc3CN2)CC1` (some centres not stated), the Ki was 13 nM.
In the case of `CCN(CC)CC(C1CCCCC1)N1CCN(C(=O)[C@@H](Cc2ccc(Cl)cc2)NC(=O)[C@H]2Cc3ccccc3CN2)CC1` (some centres not stated), the Ki is reported as 4 nM.
For `CCN(CC)CC(C)N1CCN(C(=O)[C@@H](Cc2ccc(Cl)cc2)NC(=O)[C@H]2Cc3ccccc3CN2)CC1` (some centres not stated), the Ki was 3430 nM.
In the case of `CCN(CC(C1CCCCC1)N1CCN(C(=O)[C@@H](Cc2ccc(Cl)cc2)NC(=O)n2cc3ccccc3c2)CC1)S(C)(=O)=O` (some centres not stated), the Ki is reported as 7 nM.
Work on `CCN(CC)CC(C1CCCCC1)N1CCN(C(=O)[C@@H](Cc2ccc(Cl)cc2)NC(=O)CC2Cc3ccccc3N2)CC1` (stereo in doubt; 28) yielded a Ki of 3 nM.
In the case of `CCN(CC)CC(C1CCCCC1)N1CCN(C(=O)[C@@H](Cc2ccc(Cl)cc2)NC(=O)CC2Cc3ccccc3N2)CC1` (stereo in doubt; 28a), the Ki is reported as 3 nM.
With `CCN(CC)CC(C1CCCCC1)N1CCN(C(=O)[C@@H](Cc2ccc(Cl)cc2)NC(=O)CC2Cc3ccccc3N2)CC1` (stereo in doubt; 28b) the Ki was 5 nM.
`CCN(CC(C1CCCCC1)N1CCN(C(=O)[C@@H](Cc2ccc(Cl)cc2)NC(=O)CC2Cc3ccccc3N2)CC1)S(C)(=O)=O` (stereo in doubt; 34) gave a Ki of 3 nM.
In the case of `CCN(CC(C1CCCCC1)N1CCN(C(=O)[C@@H](Cc2ccc(Cl)cc2)NC(=O)CC2Cc3ccccc3N2)CC1)S(C)(=O)=O` (stereo in doubt; 34a), the Ki is reported as 6 nM.
In the case of `CCN(CC(C1CCCCC1)N1CCN(C(=O)[C@@H](Cc2ccc(Cl)cc2)NC(=O)CC2Cc3ccccc3N2)CC1)C(C)=O` (stereo in doubt; 35), the Ki is reported as 8 nM.
`CCN(CC(C1CCCCC1)N1CCN(C(=O)[C@@H](Cc2ccc(Cl)cc2)NC(=O)CC2Cc3ccccc3N2)CC1)C(C)=O` (stereo in doubt; 35a) gave a Ki of 2 nM.
`CCN(CC(C1CCCCC1)N1CCN(C(=O)[C@@H](Cc2ccc(Cl)cc2)NC(=O)CC2Cc3ccccc3N2)CC1)C(C)=O` (stereo in doubt; 35b) showed a Ki of 3 nM.
Compound `O=C(CC1Cc2ccccc2N1)N[C@H](Cc1ccc(Cl)cc1)C(=O)N1CCN(C(CN2C(=O)CCC2=O)C2CCCCC2)CC1` (stereo in doubt; 36) has a Ki of 10 nM.
With `O=C(CC1Cc2ccccc2N1)N[C@H](Cc1ccc(Cl)cc1)C(=O)N1CCN(C(CN2C(=O)CCC2=O)C2CCCCC2)CC1` (stereo in doubt; 36a) the Ki was 10 nM.
`O=C(CC1Cc2ccccc2N1)N[C@H](Cc1ccc(Cl)cc1)C(=O)N1CCN(C(CN2C(=O)CCC2=O)C2CCCCC2)CC1` (stereo in doubt; 36b) showed a Ki of 18 nM.
